Measurements reported in ChEMBL document CHEMBL1781992, “A novel monocarbonyl analogue of curcumin, (1E,4E)-1,5-bis(2,3-dimethoxyphenyl)penta-1,4-dien-3-one, induced cancer cell H460 apoptosis via activation of endoplasmic reticulum stress signaling pathway” (J Med Chem, 2011).
Activity calls are given as the source filed them. No cut-off for these calls is given here.

What was measured:
NCI-H460 [1] = assay: Induction of apoptosis in human NCI-H460 cells assessed as activation of caspase 3 activity at 20 uM after 24 hrs by Western blot analysis; assay type: functional, cell-based
NCI-H460 [2] = assay: Increase in p53 expression in human NCI-H460 cells after 1 to 12 hrs by Western blot analysis; assay type: functional, cell-based
Summary of the method: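 H460 cells exposed to 20 μM for varying times, or to a range of concentrations for 12 h. Lysates made in Tris-HCl pH 7.4/NaCl/NP40/SDS buffer with protease and phosphatase inhibitors, then probed for p53 by Western blot with chemiluminescent detection; bands quantified by densitometry.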

NCI-H460 [3] = assay: Induction of CHOP protein expression in human NCI-H460 cells at 20 uM after 12 hrs by Western blot analysis; assay type: functional, cell-based
Summary of the method: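 H460 cells treated for 6–24 h, or across a range of concentrations. CHOP protein measured by Western blot, densitometry expressed as percent of control; Student's t test.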

NCI-H460 [4] = assay: Induction of CHOP expression in human NCI-H460 cells at 15 to 20 uM after 24 hrs by Western blot analysis; assay type: functional, cell-based
Summary of the method: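 H460 cells treated for 24 h at the indicated concentrations; whole-cell lysates probed for CHOP by Western blot, with actin as loading control.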

Mus musculus [5] = assay: Toxicity in ICR mouse assessed as organ weight change at 400 to 800 mg/kg; assay type: organism-based; set-up: dose 400-800 mg/kg; details: in vivo
NCI-H460 [6] = assay: Induction of apoptosis in human NCI-H460 cells assessed as viable cells at 5 uM after 6 hrs by annexinV-propidium iodide staining based flow cytometric analysis relative to control; assay type: functional; details: NCI-H460, 6 h, read-out: Activity
Summary of the method: (§1)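 H460 cells plated for 6 h, then treated with 5, 10 or 20 μM. Cells washed, trypsin-EDTA detached and resuspended in PBS, then stained with annexin V and propidium iodide plus RNase and 0.1% Triton X-100 for 30 min at 37 °C before flow cytometry. Figure legend gives 6 h incubation.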

NCI-H460 [7] = assay: Antitumor activity against human NCI-H460 cells xenografted in nude Balb/cA mouse assessed as decrease in tumor volume at 50 mg/kg, ip qd for 20 days measured on day 22 relative to control; assay type: functional; set-up: scale not given: the % may be the effect or the level left; details: route intraperitoneal
Summary of the method: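 BALB/cA nu/nu female athymic mice bearing sc right-flank xenografts (3 × 10^6 H460 cells in PBS); once-daily ip dosing began on day 10, when tumors reached 100–300 mm3. Water-soluble liposome preparation in PBS at 10 or 50 mg/kg; controls received liposome vehicle in PBS. Volume = lw²/2; T/C read on day 22. Seven mice per group, mean ± SD; Student's t test.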

NCI-H460 [8] = assay: Induction of apoptosis in human NCI-H460 cells assessed as early apoptotic cells at 5 uM after 6 hrs by annexinV-propidium iodide staining based flow cytometric analysis relative to control; assay type: functional; summary of the method: as §1
NCI-H460 [9] = assay: Induction of apoptosis in human NCI-H460 cells assessed as non-viable necrotic cells at 10 uM after 6 hrs by annexinV-propidium iodide staining based flow cytometric analysis relative to control; assay type: functional; summary of the method: as §1
NCI-H460 [10] = assay: Induction of apoptosis in human NCI-H460 cells assessed as late apoptotic cells at 5 uM after 6 hrs by annexinV-propidium iodide staining based flow cytometric analysis relative to control; assay type: functional; summary of the method: as §1
NCI-H460 [11] = assay: Induction of apoptosis in human NCI-H460 cells after 6 hrs by Flow cytometric analysis; assay type: functional, cell-based; summary of the method: as §1
NCI-H460 [12] = assay: Decrease in CHOP protein expression in human NCI-H460 cells transfected with lentivirus carrying CHOP siRNA at 10 uM after 6 hrs by Western blot analysis
NCI-H460 [13] = assay: Induction of apoptosis in human NCI-H460 cells assessed as non-viable necrotic cells at 20 uM after 6 hrs by annexinV-propidium iodide staining based flow cytometric analysis relative to control; assay type: functional; summary of the method: as §1
NCI-H460 [14] = assay: Induction of apoptosis in human NCI-H460 cells assessed as late apoptotic cells at 10 uM after 6 hrs by annexinV-propidium iodide staining based flow cytometric analysis relative to control; assay type: functional; summary of the method: as §1
NCI-H460 [15] = assay: Cytotoxicity against human NCI-H460 cells assessed as reduction of cell survival after 24 hrs by CellTiter-Glo analysis; assay type: functional, cell-based
Summary of the method: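 H460 cells (5 × 10^3/well) seeded overnight, then given fresh medium containing compound from DMSO stock (final 5, 10, 20 μM; 2.5–30 μM in the figure) for 24 h. Viability measured with CellTiter-Glo and expressed as percent of vehicle-treated cells; Student's t test.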

[16] = molecular target: Transcription factor Jun (Homo sapiens) (UniProt P05412); assay: Induction of c-Jun phosphorylation in human NCI-H460 cells at 20 uM after 3 hrs by Western blot analysis; assay type: cell-based
Chain of Transcription factor Jun (Homo sapiens) (P05412 whole entry): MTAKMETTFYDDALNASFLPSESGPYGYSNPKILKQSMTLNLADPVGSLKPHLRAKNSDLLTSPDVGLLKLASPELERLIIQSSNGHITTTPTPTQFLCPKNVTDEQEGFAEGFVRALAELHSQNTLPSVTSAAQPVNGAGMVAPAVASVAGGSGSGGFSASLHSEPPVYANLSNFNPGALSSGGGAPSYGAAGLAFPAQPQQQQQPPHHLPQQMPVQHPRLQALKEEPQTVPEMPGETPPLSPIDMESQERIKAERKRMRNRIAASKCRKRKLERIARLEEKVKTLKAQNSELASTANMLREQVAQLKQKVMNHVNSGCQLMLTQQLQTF
Summary of the method: (§2)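 H460 cells cultured in RPMI 1640 with 5% heat-inactivated FBS at 37 C, 10% CO2; exposed to 20 μM for a time course. Lysed at 0 C in Tris-HCl pH 7.4 buffer with NP40, SDS, and protease/phosphatase inhibitors. Phospho-c-Jun detected by Western blot with chemiluminescence, actin as loading control; band density quantified.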

NCI-H460 [17] = assay: Induction of apoptosis in human NCI-H460 cells at 20 uM after 6 hrs by flow cytometric analysis; assay type: functional; summary of the method: as §1
NCI-H460 [18] = assay: Induction of apoptosis in human NCI-H460 cells at 5 to 30 uM after 24 hrs by flow cytometric analysis; assay type: functional, cell-based
[19] = molecular target: Transcription factor Jun (Homo sapiens) (UniProt P05412); assay: Induction of c-Jun phosphorylation in human NCI-H460 cells at 20 uM after 12 hrs by Western blot analysis; assay type: cell-based; summary of the method: as §2
NCI-H460 [20] = assay: Induction of GRP78 mRNA expression in human NCI-H460 cells at 5 to 20 uM after 3 hrs by real time quantitative PCR analysis; assay type: functional, cell-based
Summary of the method: (§3)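 H460 cells treated across a concentration range for 3 h. GRP78 mRNA quantified by RT-qPCR, normalized to β-actin and expressed as percent of vehicle.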

Mus musculus [21] = assay: Toxicity in ICR mouse assessed as mortality at 400 to 800 mg/kg; assay type: organism-based; set-up: dose 400-800 mg/kg; details: in vivo
NCI-H460 [22] = assay: Induction of GRP78 mRNA expression in human NCI-H460 cells after 1 hrs by real time quantitative PCR analysis; assay type: functional, cell-based
Summary of the method: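 H460 cells treated across a concentration range for 1 h. GRP78 mRNA quantified by RT-qPCR, normalized to β-actin and expressed as percent of vehicle.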

NCI-H460 [23] = assay: Induction of GRP78 protein expression in human NCI-H460 cells at 5 to 20 uM after 3 hrs by Western blot analysis; assay type: functional, cell-based
Summary of the method: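 H460 cells treated for 3 h; GRP78 protein detected by Western blot with actin as loading control.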

NCI-H460 [24] = assay: Induction of apoptosis in human NCI-H460 cells assessed as viable cells at 20 uM after 6 hrs by annexinV-propidium iodide staining based flow cytometric analysis relative to control; assay type: functional; details: NCI-H460, 6 h, read-out: Activity; summary of the method: as §1
NCI-H460 [25] = assay: Cytotoxicity against human NCI-H460 cells transfected with lentivirus carrying CHOP siRNA assessed as reduction of cell viability at 10 uM after 24 hrs by CellTiter-Glo analysis; assay type: functional, cell-based
Summary of the method: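 H460 cells infected with lentivirus carrying CHOP siRNA or nonspecific siRNA; 48 h later treated with 10 μM for 24 h. Survival measured with CellTiter-Glo as percent of nontransfected DMSO-treated cells.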

NCI-H460 [26] = assay: Induction of GRP78 mRNA expression in human NCI-H460 cells after 3 hrs by real time quantitative PCR analysis; assay type: functional, cell-based; summary of the method: as §3

With `COc1cccc(/C=C/C(=O)/C=C/c2cccc(OC)c2OC)c1OC` the Activity (NCI-H460 [1]) was “Active”, the Activity (NCI-H460 [2]) was “Dose-dependent effect” and the Activity (NCI-H460 [3]) was “Active”. For the same compound, the Activity (NCI-H460 [4]) was “Active”, the Activity (Mus musculus [5]) was “Non-toxic” and the viability at 5 µM (NCI-H460 [6]) was 89.4%. For the same compound, the Activity (NCI-H460 [7]) was 46.5%, the Activity (NCI-H460 [8]) was 7.44% and the Activity (NCI-H460 [9]) was 1.49%. The Activity (NCI-H460 [10]) was 2.62%, the Activity (NCI-H460 [11]) was “Dose-dependent effect” and the Activity (NCI-H460 [12]) was “inactive”. The Activity (NCI-H460 [13]) was 1.48%, the Activity (NCI-H460 [14]) was 3.3% and the Activity (NCI-H460 [15]) was “Dose-dependent effect”. For the same compound, the Activity [16] was “Active”, the Activity (NCI-H460 [17]) was 29.63% and the Activity (NCI-H460 [18]) was “Active”. For the same compound, the Activity [19] was “Active”, the Activity (NCI-H460 [20]) was “Active” and the Activity (Mus musculus [21]) was “Non-toxic”. For the same compound, the Activity (NCI-H460 [22]) was “Active”, the Activity (NCI-H460 [23]) was “Active” and the viability at 20 µM (NCI-H460 [24]) was 57.3%. For the same compound, the Activity (NCI-H460 [25]) was “inactive” and the Activity (NCI-H460 [26]) was “Dose-dependent effect”.
